Series [1] can be described thus: AUC (0 to 6 hrs) in Sprague-Dawley rat at 10 mg/kg, po. It counts as ADME, organism-based. Particulars: plasma; call rule not given here. Set-up: time < 6 hr, dose 10 mg/kg, route oral. The gist of the method: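 Sprague Dawley rats received esters orally at 10 mg/kg in 0.4% methylcellulose, given as trifluoroacetate salts. Plasma levels of both the intact ester prodrug and the acid metabolite were measured. AUC was integrated over 0–6 h after dosing.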

For series [2], the system named is Hepatitis C virus. Nature of the series: Antiviral activity against HCV1b assessed as inhibition of viral replication. It is filed as functional, organism-based, Hepacivirus hominis. Particulars: genotype 1b. The gist of the method:
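In the cell-based HCV replicon assay, viral RNA levels were measured. EC50 is the concentration giving a 50% reduction in replicon RNA.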

Series [3] can be described thus: Inhibition of HCV1b NS5B polymerase. Set-up: species or system Hepatitis C virus subtype 1b.
Series [4] in a line: AUC (0 to 6 hrs) in cynomolgus monkey at 3 mg/kg, po. It is filed as ADME, organism-based, Macaca fascicularis. Also on record: time < 6 hr, dose 3 mg/kg, route oral. Particulars: plasma.
Series [5] relates to Cynomolgus monkey. Nature of the series: Prodrug conversion in cynomolgus monkey assessed as AUC (0 to 24 hrs) of 4-Fluoro-6-((6-fluoro-1H-indazol-5-yl)methyl)-8-(2-oxo-1,2-dihydropyridin-3-yl)-6H-furo[2,3-e]indole-7-carboxylic acid level at 3 mg/kg, po. It counts as ADME, organism-based, Macaca fascicularis. Set-up: time < 24 hr, dose 3 mg/kg, route oral. Particulars: in vivo.

The test system of series [6] is Rattus norvegicus. The series is described as follows: Prodrug conversion in Sprague-Dawley rat assessed as AUC (0 to 24 hrs) of 4-Fluoro-6-((6-fluoro-1H-indazol-5-yl)methyl)-8-(2-oxo-1,2-dihydropyridin-3-yl)-6H-furo[2,3-e]indole-7-carboxylic acid level at 10 mg/kg, po. It is filed as ADME, organism-based. Also on record: time < 24 hr, dose 10 mg/kg, route oral. Particulars: in vivo. The gist of the method:
(§1)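 Dimethylaminoethyl ester prodrugs were dosed orally to rats at 10 mg/kg in 0.4% methylcellulose.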

Series [7] has as its system Rattus norvegicus. The series is described as follows: Prodrug conversion in Sprague-Dawley rat assessed as AUC (0 to 24 hrs) of 4-Fluoro-6-((6-fluoro-1H-benzo[d]imidazol-5-yl)methyl)-8-(2-oxo-1,2-dihydropyridin-3-yl)-6H-furo[2,3-e]indole-7-carboxylic acid level at 10 mg/kg, po. Set-up: time < 24 hr, dose 10 mg/kg, route oral. Particulars: in vivo. It is filed as ADME, organism-based. The gist of the method:
as §1

Series [8] has as its system Cynomolgus monkey. Nature of the series: Prodrug conversion in cynomolgus monkey assessed as AUC (0 to 24 hrs) of 4-Fluoro-6-((6-fluoro-1H-benzo[d]imidazol-5-yl)methyl)-8-(2-oxo-1,2-dihydropyridin-3-yl)-6H-furo[2,3-e]indole-7-carboxylic acid level at 3 mg/kg, po. Also on record: time < 24 hr, dose 3 mg/kg, route oral. Particulars: in vivo. It is filed as ADME, organism-based, Macaca fascicularis.

The subject of series [9] is Liver microsome. The series is described as follows: Drug metabolism in human liver microsomes assessed as formation of 6-(2,5-difluorobenzyl)-3-hydroxy-2-(methoxyamino)-8-(2-oxo-1,2-dihydropyridin-3-yl)-3,6-dihydro-2H-furo[2,3-e]indole-7-carboxylic acid in presence of NH2OCH3. It counts as ADME. For orientation: Liver microsomes are vesicles of endoplasmic reticulum, rich in cytochrome P450 enzymes.

In series [10] the test system is Liver microsome. The series is described as follows: Drug metabolism in human liver microsomes assessed as formation of 3-(2,5-Difluoro-benzyl)-1-(2-oxo-1,2-dihydro-pyridin-3-yl)-5b,6a-dihydro-3H-6,7-dioxa-3-aza-cyclopropa[b]-as-indacene-2-carboxylic acid. It is filed as ADME.
Series [11] deals with Liver microsome. The series is described as follows: Drug metabolism in human liver microsomes assessed as formation of 8-(1H-pyrrol-2-yl)-6H-furo[2,3-e]indole-7-carboxylic acid. It is filed as ADME.
Series [12] has as its system Liver microsome. The series is described as follows: Drug metabolism in human liver microsomes assessed as formation of 6-(2,5-difluorobenzyl)-2,3-dihydroxy-8-(2-oxo-1,2-dihydropyridin-3-yl)-3,6-dihydro-2H-furo[2,3-e]indole-7-carboxylic acid in presence of water. It is filed as ADME.
Series [13] deals with Liver microsome. Nature of the series: Drug metabolism in human liver microsomes assessed as formation of 2-((R)-2-((S)-4-amino-4-carboxybutanamido)-3-(carboxymethylamino)-3-oxopropylthio)-6-(2,5-difluorobenzyl)-3-hydroxy-8-(2-oxo-1,2-dihydropyridin-3-yl)-3,6-dihydro-2H-furo[2,3-e]indole-7-carboxylic acid in presence of glutathione. It counts as ADME.
Series [14] deals with Cynomolgus monkey. Nature of the series: Prodrug conversion in cynomolgus monkey assessed as AUC (0 to 24 hrs) of 6-((2-Aminoquinolin-4-yl)methyl)-4-fluoro-8-(2-oxo-1,2-dihydropyridin-3-yl)-6H-furo[2,3-e]indole-7-carboxylic acid level at 3 mg/kg, po. It counts as ADME, organism-based, Macaca fascicularis. Set-up: time < 24 hr, dose 3 mg/kg, route oral. Particulars: in vivo.

For series [15], the system named is Rattus norvegicus. Nature of the series: Prodrug conversion in Sprague-Dawley rat assessed as AUC (0 to 24 hrs) of 6-((2-Aminoquinolin-4-yl)methyl)-4-fluoro-8-(2-oxo-1,2-dihydropyridin-3-yl)-6H-furo[2,3-e]indole-7-carboxylic acid level at 10 mg/kg, po. Also on record: time < 24 hr, dose 10 mg/kg, route oral. Particulars: in vivo. It is filed as ADME, organism-based. An outline of the steps:
as §1

Series [16] in a line: Oral bioavailability in Sprague-Dawley rat at 3 mg/kg. It counts as ADME, organism-based. Particulars: in vivo.
The subject of series [17] is Plasma. Nature of the series: Metabolic stability in po dosed Sprague-Dawley rat plasma assessed as glutathione adduct formation. It counts as ADME, organism-based. Particulars: in vivo. An outline of the steps:
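Plasma samples from the full rat PK study (oral, 3 mg/kg) were analysed for metabolites, including glutathione adducts.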

This note sets out measurements from ChEMBL document CHEMBL3098025, “Optimization of potency and pharmacokinetics of tricyclic indole derived inhibitors of HCV NS5B polymerase. Identification of ester prodrugs with improved oral pharmacokinetics” (Bioorg Med Chem, 2014).

For orientation: AUC(0-t) means exposure summed from dosing to a finite time, without extrapolation to infinity. A word on the EC50: it is the concentration giving half of the maximal effect. As usually defined, the IC50 is the concentration needed to halve the response being measured. The AUC is the area under the concentration-time curve, a measure of exposure. A word on the bioavailability: it is the share of a dose that reaches the circulation, judged against a reference dose that is usually intravenous.

Compound `Nc1n[nH]c2cc(Cn3c(C(=O)O)c(-c4ccc[nH]c4=O)c4c5occc5c(F)cc43)c(F)cc12` displayed an AUC(0-t) at 6 h in [1] of 3.6 µM·h. Moreover, in [2], the EC50 was determined as 12 nM. The IC50 in series [3] is 5 nM.

On to `O=C(O)c1c(-c2ccc[nH]c2=O)c2c3occc3c(F)cc2n1Cc1cc2cn[nH]c2cc1F`, for which the AUC(0-t) at 6 h in series [1] was found to be 9.3 µM·h; in series [4], 1 µM·h. In series [2], the EC50 came out at 4 nM. Also, the IC50 in series [3] was found to be 3 nM.

For `Nc1n[nH]c2cc(F)c(Cn3c(C(=O)O)c(-c4ccc[nH]c4=O)c4c5occc5c(F)cc43)cc12`, in series [1], the AUC(0-t) at 6 h turned out to be 2.1 µM·h. In addition, in [2], the EC50 came to 3 nM. This compound gave an IC50 in [3] of 4 nM.

As for `O=C(O)c1c(-c2ccc[nH]c2=O)c2c3occc3c(F)cc2n1Cc1cc2c(=O)cc[nH]c2cc1F`, the EC50 in series [2] worked out at 7 nM. This compound also came in with an IC50 in series [3] of 3 nM.

For `CN(C)CCOC(=O)c1c(-c2ccc[nH]c2=O)c2c3occc3c(F)cc2n1Cc1cc2cn[nH]c2cc1F.O=C(O)C(F)(F)F`, the EC50 in series [2] came to 6 nM. Moreover, the results for the AUC in series [5] and in series [6] were 33 µM·h and 222 µM·h, respectively.

For `CN(C)CCOC(=O)c1c(-c2ccc[nH]c2=O)c2c3occc3c(F)cc2n1Cc1cc2[nH]cnc2cc1F.O=C(O)C(F)(F)F`, the AUC was 159 µM·h in series [7] and 14.6 µM·h in series [8]. The EC50 in series [2] stood at 6 nM.

`Cn1nc(N)c2cc(Cn3c(C(=O)O)c(-c4ccc[nH]c4=O)c4c5occc5c(F)cc43)c(F)cc21` registered an AUC(0-t) at 6 h in series [1] of 7.2 µM·h. For the same compound, in series [2], the EC50 is 20 nM. In series [3], this compound had an IC50 of 6 nM.

In turn, `O=C(O)c1c(-c2ccc[nH]c2=O)c2c3occc3c(F)cc2n1Cc1ccc2nc[nH]c2c1` displayed an AUC(0-t) at 6 h in series [1] of 9.3 µM·h. Also, the EC50 in [2] amounted to 30 nM. In series [3], this compound yielded an IC50 of 5 nM.

In the case of `O=C(O)c1c(-c2ccc[nH]c2=O)c2c3occc3ccc2n1Cc1cc(F)ccc1F`, the Drug metabolism entry in series [9], in series [10], in [11], in series [12] and in series [13] was “Active” throughout. For the same compound, the 50% effective concentration (EC50) in [2] turned out to be 160 nM. The IC50 in series [3] turned out to be 31 nM.

In series [1], `Cc1cc2[nH]ncc2cc1Cn1c(C(=O)O)c(-c2ccc[nH]c2=O)c2c3occc3c(F)cc21` displayed an AUC(0-t) at 6 h of 2.1 µM·h. Further, in [2], the EC50 was 2 nM. For the same compound, the IC50 in series [3] came to 3 nM.

In the case of `O=C(O)c1c(-c2ccc[nH]c2=O)c2c3occc3c(F)cc2n1Cc1cc2cn[nH]c2cc1Cl`, the AUC(0-t) at 6 h in series [1] was 5.1 µM·h. Moreover, the EC50 in [2] worked out at 5 nM. The compound further registered an IC50 in series [3] of 3 nM.

For the compound `CN(C)CCOC(=O)c1c(-c2ccc[nH]c2=O)c2c3occc3c(F)cc2n1Cc1cc(N)nc2ccccc12.O=C(O)C(F)(F)F`, the AUC in series [14] stood at 17 µM·h; in series [15], 651 µM·h. Besides, the EC50 in series [2] came to 7 nM.

Consider `NC(=O)c1ccc(F)c(Cn2c(C(=O)O)c(-c3ccc[nH]c3=O)c3c4occc4c(F)cc32)c1`, for which the bioavailability in [16] turned out to be 1.5%. This compound also came in with an AUC(0-t) at 6 h in series [1] of 1.7 µM·h. Also, the EC50 in series [2] turned out to be 15 nM. In series [3], this compound returned an IC50 of 4 nM. Besides, the Stability result in series [17] is reported as “Stable”.
